Experiment [1] is described as follows: inhibitors of TNFa-induced NFkB p65 translocation, primary screen, imaging, HUVEC, MLSMR starter and 10KST1 sets (AID 438;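 active = inhibition above 20% together with a positive visual image hit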;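 note: compound added about 3h40 before a 20 min TNFalpha stimulation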;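 for inhibition: signal is the nuclear over cytoplasmic p65 intensity ratio per well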). The settings on record: HUVEC TNFa-induced p65 nuclear translocation; cell count: measured here: nuclei count (cytotoxicity indicator), at 2.08 µM; inhibition: at 2 µM, stronger effect = higher value, 0% TNFa-plus-vehicle, 100% no-TNFa wells.
A short description of experiment [2]: inhibitors of mutant huntingtin aggregation, primary screen, imaging, exon1htt(103Q)mCFP cells, high-content imaging (AID 483;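 active = visual image review flags a hit and inhibition of aggregation exceeds 20%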;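 note: compound exposure lasted 3 days before fixation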;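 for nuclei count: percent of the per-plate median nuclei count of sample wells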). The settings on record: exon1htt(103Q)mCFP cell line, aggregate imaging, at 2 µM; inhibition of aggregation: stronger effect = higher value; nuclei count: measured here: cell count, toxicity.
The nature of experiment [3]: inhibitors of E-selectin induction by TNFa, primary screen, imaging, HUVEC, immunofluorescence, MLSMR starter and 10KST1 sets (AID 487;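 active = visually confirmed hit in the image check and inhibition above 20%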;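 for inhibition: signal is fraction of cell area covered by stained E-selectin grains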;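 for nuclei count: 100% = median nuclei count of all wells on the same plate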). To be noted: HUVEC TNFalpha-induced E-selectin immunofluorescence imaging, at 2 µM; inhibition: stronger effect = higher value; nuclei count: measured here: cell number, toxicity.
The target in experiment [4] is Voltage-gated potassium channel subunit beta-2 (Rattus norvegicus) (UniProt P62483). Kind of experiment: KvBeta enzyme negative modulators, primary screen, biochemical, NADPH fluorescence (AID 622).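 Note: slope of raw intensity against log time taken from 70 to 1610 s.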 To be noted: recombinant KvBeta, 4-cyanobenzaldehyde reduction, at 10 µM, stronger effect = higher value.
Sequence of Voltage-gated potassium channel subunit beta-2 (Rattus norvegicus) (P62483 whole entry, looked up): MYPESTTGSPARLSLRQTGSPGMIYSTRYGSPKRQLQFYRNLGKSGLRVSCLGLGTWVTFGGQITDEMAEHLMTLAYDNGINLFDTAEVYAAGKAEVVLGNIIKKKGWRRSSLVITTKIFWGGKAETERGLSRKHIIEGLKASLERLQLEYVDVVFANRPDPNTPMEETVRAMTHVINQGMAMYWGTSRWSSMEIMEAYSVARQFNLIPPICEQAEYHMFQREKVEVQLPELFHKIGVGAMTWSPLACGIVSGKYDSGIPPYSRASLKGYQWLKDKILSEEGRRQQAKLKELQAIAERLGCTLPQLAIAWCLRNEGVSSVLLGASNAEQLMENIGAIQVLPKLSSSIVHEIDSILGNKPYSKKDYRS
For experiment [5] the target is unchanged. Kind of experiment: KvBeta positive modulators, primary screen, biochemical, NADPH fluorescence (AID 623;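 active = NADPH fluorescence slope more negative than the mean of all samples by about 3 SD, 99.7% confidence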;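 note: fluorescence intensity change per second fitted from 20 to 320 s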). To be noted: Recombinant KvBeta, NADPH fluorescence decrease slope, 10 min; at 10 µM; stronger effect = lower value.
Experiment [6] addresses Muscarinic acetylcholine receptor M4 (Homo sapiens) (UniProt P08173). Kind of experiment: compounds altering M4/GIRK thallium flux, either direction, primary screen, M4 allosteric agonist project, cell-based, HEK293 M4/GIRK, BTC-AM (AID 625;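 active = fluorescence slope after compound addition differing from the mean of all tested samples at 99.7% confidence, mostly higher but some lower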;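 note: thallium influx through GIRK channels coupled to M4 in HEK293 cells with BTC-AM dye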). To be noted: at 10 µM, actives lie on both sides. In short, it runs like this:
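assay system = HEK293 cells with M4 receptor and GIRK channels | medium = pH 7.3 thallium assay buffer | doses = 10 µM final, single point | timing = cells overnight at 37 °C, BTC-AM loading 1 h, reads 2 min total | signal = BTC-AM fluorescence, 1 Hz kinetic reads | read-out = post-addition slope, 15–24 s, of baseline-normalized fluorescence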

Experiment [7] in a line: inhibitors of Sendai virus-induced IRF3 signaling, primary screen, TLR/RLR signaling modifier project, cell-based, Sendai virus stimulus, luciferase, 10K MLSCN set (AID 602276;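 active = inhibition at or above 50% at 10 µM; inactive = inhibition below 50%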;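 note: firefly luciferase from ISG56 promoter only with Renilla not read in this screen; 0% = Sendai virus plus DMSO and 100% = medium plus DMSO without virus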). The settings on record: HEK293 RL24 IRF3 luciferase reporter, at 10 µM, stronger effect = higher value.
Experiment [8] can be described thus: inhibitors of poly I:C-induced TLR3 signaling, primary screen, cell-based, poly I:C stimulus, luciferase, 10K MLSCN set (AID 602277;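 active = inhibition of the reporter signal at or above 50%; inactive = inhibition below 50%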). To be noted: HEK293-TLR3 RL24 IRF3 luciferase reporter, at 10 µM, stronger effect = higher value. (A reporter such as luciferase makes a cellular process visible.)

The source made the active and inactive calls.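 Rule for the calls, unless noted: active = fluorescence slope higher than the sample average by over 3 SD (cut at about -0.22 in these data, passing the limit was not always enough); inactive = the rest.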

These results are taken from PubChem BioAssay.

Usually inhibition stands for the change of the read-out against control, counted positive when it falls.

Sequence of Muscarinic acetylcholine receptor M4 (Homo sapiens) (P08173 whole entry, looked up): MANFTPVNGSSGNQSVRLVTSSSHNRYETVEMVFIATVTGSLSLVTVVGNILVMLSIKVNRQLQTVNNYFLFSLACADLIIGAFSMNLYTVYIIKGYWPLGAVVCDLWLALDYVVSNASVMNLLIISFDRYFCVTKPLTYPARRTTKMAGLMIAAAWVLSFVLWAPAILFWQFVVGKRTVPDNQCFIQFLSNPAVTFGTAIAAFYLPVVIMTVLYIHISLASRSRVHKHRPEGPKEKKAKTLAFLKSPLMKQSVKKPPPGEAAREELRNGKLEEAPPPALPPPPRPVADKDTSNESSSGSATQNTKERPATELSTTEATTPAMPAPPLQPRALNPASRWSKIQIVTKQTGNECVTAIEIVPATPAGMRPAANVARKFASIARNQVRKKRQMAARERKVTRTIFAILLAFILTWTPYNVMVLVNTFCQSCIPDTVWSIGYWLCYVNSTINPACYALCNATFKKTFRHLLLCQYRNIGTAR

Take `COC(=O)c1cc(OC)c(OC)cc1NC(=O)CC1CCCCC1`: the cell count in experiment [1] stood at 291. Further, the inhibition in experiment [1] is -8.9% (inactive); in experiment [3] it was 36.1% (inactive); in experiment [7] it was 11.3% (inactive); in experiment [8], 11.2% (inactive). For the same compound, the inhibition of aggregation in experiment [2] is 0.4% (inactive). Moreover, the nuclei count in experiment [2] is 84.5%; in experiment [3], 73.5%. For the same compound, the results for the fluorescence slope in experiment [4] and in experiment [6] were -0.558 (inactive) and 0.00549 (inactive), respectively. For the same compound, in experiment [5], the NADPH fluorescence slope was -2.3e-05 (inactive).

Turning to `O=C(Cc1cccs1)Nc1ccccc1C(=O)O`, the cell count in experiment [1] stood at 365. In addition, the inhibition in experiment [1] is 2.6% (inactive); in experiment [3], -7.6% (inactive); in experiment [7], -8.52% (inactive); in experiment [8], -27.9% (inactive). The inhibition of aggregation in experiment [2] is 13.3% (inactive). In addition, the figures for the nuclei count in experiment [2] and in experiment [3] were 99.5% and 113%, respectively. The fluorescence slope was -0.524 (inactive) in experiment [4] and 0.00502 (inactive) in experiment [6]. In addition, the NADPH fluorescence slope in experiment [5] is -3.3e-05 (inactive).

Take `Cc1ccc(C(=O)CCC2CCCC2=O)cc1` (centres undefined): the cell count in experiment [1] is 718. The inhibition in experiment [1] was -21.6% (inactive); in experiment [3], 22.6% (inactive); in experiment [7], -20.4% (inactive); in experiment [8] it was -124% (inactive). Moreover, the inhibition of aggregation in experiment [2] was -2.7% (inactive). Also, the values for the nuclei count in experiment [2] and in experiment [3] were 86.9% and 97.8%, respectively. The fluorescence slope in experiment [4] was -0.263 (inactive); in experiment [6], 0.00558 (inactive). The NADPH fluorescence slope in experiment [5] is -3.8e-05 (inactive).

For `CCSc1nc2c(c(=O)n(C)c(=O)n2C)n1Cc1ccc(Cl)cc1`, in experiment [1], the cell count is 440. Moreover, the inhibition is 3.3% (inactive) in experiment [1], -15.6% (inactive) in experiment [3], 11.8% (inactive) in experiment [7] and 4.67% (inactive) in experiment [8]. The inhibition of aggregation in experiment [2] is 0.4% (inactive). Besides, the values for the nuclei count in experiment [2] and in experiment [3] were 106% and 112%, respectively. The fluorescence slope in experiment [4] was -0.527 (inactive); in experiment [6], 0.00489 (inactive). Moreover, the NADPH fluorescence slope in experiment [5] is -4.7e-05 (inactive).

Consider `Cc1ccc(NC(=O)C2CCCN2C(=O)Oc2ccccc2)cc1` (centres undefined), for which the cell count in experiment [1] was found to be 344. The inhibition in experiment [1] was 6% (inactive); in experiment [3], 26.5% (inactive); in experiment [7], 5.65% (inactive); in experiment [8], 12.3% (inactive). In addition, the inhibition of aggregation in experiment [2] is 3.9% (inactive). Besides, the figures for the nuclei count in experiment [2] and in experiment [3] were 88.6% and 79.2%, respectively. Besides, the fluorescence slope in experiment [4] is -0.41 (inactive); in experiment [6] it was 0.00654 (inactive). The NADPH fluorescence slope in experiment [5] is -6.8e-06 (inactive).

Consider `Cc1cc2oc(C(=O)NC3CCS(=O)(=O)C3)c(C)c2cc1C` (centres undefined), for which the cell count in experiment [1] amounted to 328. Besides, the inhibition is 5.6% (inactive) in experiment [1], -75.1% (inactive) in experiment [3], 9.17% (inactive) in experiment [7] and -12% (inactive) in experiment [8]. In addition, the inhibition of aggregation in experiment [2] was -2.9% (inactive). The figures for the nuclei count in experiment [2] and in experiment [3] were 97% and 118%, respectively. The figures for the fluorescence slope in experiment [4] and in experiment [6] were -0.576 (inactive) and 0.00365 (inactive), respectively. The NADPH fluorescence slope in experiment [5] was -3.1e-05 (inactive).

With `Cc1cnnc2c1-c1nonc1CC2`, the cell count in experiment [1] is 347. The inhibition in experiment [1] was 2% (inactive); in experiment [3], 5.6% (inactive); in experiment [7] it was 17.8% (inactive); in experiment [8] it was 14.6% (inactive). Moreover, the inhibition of aggregation in experiment [2] is -17.8% (inactive). Besides, the nuclei count was determined as 109% in experiment [2] and 116% in experiment [3]. Also, the fluorescence slope in experiment [4] is -0.529 (inactive); in experiment [6], 0.00506 (inactive). The NADPH fluorescence slope in experiment [5] is 3.9e-05 (inactive).

With `CCCn1cc(SCC(=O)NCc2ccco2)c2ccccc21`, in experiment [1], the cell count stood at 679. Further, the inhibition was -25.2% (inactive) in experiment [1], 20% (inactive) in experiment [3], 13% (inactive) in experiment [7] and 5.85% (inactive) in experiment [8]. In addition, in experiment [2], the inhibition of aggregation is -35.4% (inactive). In addition, the nuclei count in experiment [2] was determined as 124%; in experiment [3] it was 100%. In addition, the fluorescence slope was -0.521 (inactive) in experiment [4] and 0.00408 (inactive) in experiment [6]. In experiment [5], the NADPH fluorescence slope was 9.7e-06 (inactive).

As for `CCN1CCN(Cc2ccc(NC(=O)Nc3ccc(SC)cc3)cc2)CC1`, the cell count in experiment [1] is 268. The inhibition is -1.7% (inactive) in experiment [1], -52.1% (inactive) in experiment [3], -29.9% (inactive) in experiment [7] and -81.3% (inactive) in experiment [8]. The inhibition of aggregation in experiment [2] is 16.3% (inactive). The nuclei count was 97.3% in experiment [2] and 93.5% in experiment [3]. Besides, the figures for the fluorescence slope in experiment [4] and in experiment [6] were -0.54 (inactive) and 0.00398 (inactive), respectively. In addition, the NADPH fluorescence slope in experiment [5] was -3.4e-05 (inactive).

Turning to `COCc1[nH]nc2c1C(C1C=CCCC1)C(C#N)=C(N)O2` (centres undefined), in experiment [1], the cell count stood at 463. The inhibition in experiment [1] is 5.7% (inactive); in experiment [3], -76.2% (inactive); in experiment [7], 16.7% (inactive); in experiment [8], 31.6% (inactive). Further, the inhibition of aggregation in experiment [2] is -1.8% (inactive). Moreover, the nuclei count in experiment [2] was found to be 110%; in experiment [3], 120%. Moreover, the fluorescence slope in experiment [4] was -0.464 (inactive); in experiment [6], 0.00521 (inactive). Also, the NADPH fluorescence slope in experiment [5] is -6.2e-05 (inactive).

For `CCOC(=O)c1cc(-c2ccc3c(c2)OCO3)nc2onc(C)c12`, the cell count in experiment [1] came out at 402. Also, the inhibition was 3.7% (inactive) in experiment [1], -64.2% (inactive) in experiment [3], -6.27% (inactive) in experiment [7] and -18.4% (inactive) in experiment [8]. Besides, the inhibition of aggregation in experiment [2] was 21.3% (inactive). The figures for the nuclei count in experiment [2] and in experiment [3] were 64.3% and 106%, respectively. In addition, the fluorescence slope is -0.00965 (inactive) in experiment [4] and 0.00537 (inactive) in experiment [6]. In experiment [5], the NADPH fluorescence slope was -7.8e-06 (inactive).

For the compound `CCCN(CCC)C(=O)CSc1nc2ccccc2c(=O)n1C1CCCC1`, the cell count in experiment [1] amounted to 475. In addition, the inhibition in experiment [1] is 3% (inactive); in experiment [3] it was -7.5% (inactive); in experiment [7], 15.9% (inactive); in experiment [8], 10.1% (inactive). The inhibition of aggregation in experiment [2] is -13.4% (inactive). Further, the nuclei count in experiment [2] is 93.4%; in experiment [3] it was 117%. In addition, the values for the fluorescence slope in experiment [4] and in experiment [6] were -0.452 (inactive) and 0.00476 (inactive), respectively. Also, the NADPH fluorescence slope in experiment [5] was -1.1e-05 (inactive).

On to `COc1cccc(CNc2cccc3cccnc23)c1O`, for which, in experiment [1], the cell count turned out to be 477. Further, the inhibition in experiment [1] was 5% (inactive); in experiment [3], -165% (inactive); in experiment [7] it was 13% (inactive); in experiment [8], 8.77% (inactive). Also, the inhibition of aggregation in experiment [2] was 19.2% (inactive). In addition, the values for the nuclei count in experiment [2] and in experiment [3] were 79.7% and 122%, respectively. Further, the fluorescence slope was -0.564 (inactive) in experiment [4] and 0.00309 (inactive) in experiment [6]. For the same compound, the NADPH fluorescence slope in experiment [5] was -7.6e-05 (inactive).

`COC(=O)c1cc(Br)c(=O)n(CCC2=CCCCC2)c1`: in experiment [1], the cell count came out at 559. Also, the inhibition was 0% (inactive) in experiment [1], 6.3% (inactive) in experiment [3], -1.92% (inactive) in experiment [7] and 9.19% (inactive) in experiment [8]. The inhibition of aggregation in experiment [2] was -16.7% (inactive). The results for the nuclei count in experiment [2] and in experiment [3] were 110% and 122%, respectively. Also, the fluorescence slope is -0.497 (inactive) in experiment [4] and 0.00488 (inactive) in experiment [6]. Moreover, the NADPH fluorescence slope in experiment [5] is 9.3e-05 (inactive).
